Measured values from ChEMBL document CHEMBL4261634, “Design and optimization of 2,3-dihydrobenzo[b][1,4]dioxine propanoic acids as novel GPR40 agonists with improved pharmacokinetic and safety profiles” (Bioorg Med Chem, 2018).
Calls of active or inactive are those of the source. The rule behind the calls is not given here.

What was measured:
[1] = target: T1, Free fatty acid receptor 1 (Homo sapiens, UniProt O14842); assay: Agonist activity at human GPR40 expressed in human HEK293 cells assessed as increase in intracellular calcium flux after 10 mins by fluorescence assay; type: functional, cell-based
Procedure, shortened: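 Human GPR40 activity read by calcium mobilization to give EC50. Mean ± SD, n = 3.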

[2] = target: T1, Free fatty acid receptor 1; assay: Agonist activity at human GPR40 expressed in human HEK293 cells assessed as increase in intracellular calcium flux after 10 mins by fluorescence assay relative to linoleic acid; type: functional, cell-based
Procedure, shortened: (§1)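 Human GPR40 activity read by calcium mobilization to give EC50. Emax expressed relative to linoleic acid as 100%. Mean ± SD, n = 3.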

Rattus norvegicus = assay: Antidiabetic activity in Sprague-Dawley rat assessed as reduction in blood glucose AUC (0 to 120 mins) at 10 to 20 mg/kg, po administered 60 mins prior to glucose challenge by OGTT; type: functional, organism-based
Procedure, shortened: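 OGTT in SD rats: compound given orally 60 min before a 3.0 g/kg glucose challenge. Blood glucose followed over time, and AUC0-60min or AUC0-120min calculated versus vehicle group. Mean ± SD, n = 8.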

[3] = AUC (0 to t) in Sprague-Dawley rat at 10 mg/kg, po by LC-ESI-MS analysis; type: ADME, organism-based; details: in vivo
Procedure, shortened: (§2)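 SD rats dosed orally (3 or 10 mg/kg) or by intravenous injection (1 mg/kg). Plasma PK parameters derived per route: Cmax, AUC0-t, Tmax, t1/2 and F after oral dosing; CL, AUC0-t, MRT, t1/2 and Vdss after iv dosing. Mean ± SD from three independent experiments (n = 3).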

[4] = MRT in Sprague-Dawley rat at 1 mg/kg, iv by LC-ESI-MS analysis; type: ADME, organism-based; details: in vivo; procedure, shortened: as §2
[5] = target: T1, Free fatty acid receptor 1; assay: Agonist activity at GPR40 (unknown origin); type: functional; procedure, shortened: as §1
[6] = target: Voltage-gated inwardly rectifying potassium channel KCNH2 (Homo sapiens, UniProt Q12809); assay: Inhibition of human ERG by patch-clamp assay
Procedure, shortened: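 hERG K+ channel inhibition measured by patch clamp to give IC50.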

T1 sequence (O14842 whole entry): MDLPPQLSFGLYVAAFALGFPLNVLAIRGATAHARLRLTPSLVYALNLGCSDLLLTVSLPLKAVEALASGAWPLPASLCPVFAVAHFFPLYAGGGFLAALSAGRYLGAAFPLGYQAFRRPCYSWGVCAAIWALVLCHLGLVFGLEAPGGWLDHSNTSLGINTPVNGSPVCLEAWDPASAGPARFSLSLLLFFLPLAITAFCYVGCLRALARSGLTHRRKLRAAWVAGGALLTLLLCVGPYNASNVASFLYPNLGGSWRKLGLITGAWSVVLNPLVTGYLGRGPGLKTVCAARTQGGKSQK
Voltage-gated inwardly rectifying potassium channel KCNH2, sequence (Q12809 whole entry): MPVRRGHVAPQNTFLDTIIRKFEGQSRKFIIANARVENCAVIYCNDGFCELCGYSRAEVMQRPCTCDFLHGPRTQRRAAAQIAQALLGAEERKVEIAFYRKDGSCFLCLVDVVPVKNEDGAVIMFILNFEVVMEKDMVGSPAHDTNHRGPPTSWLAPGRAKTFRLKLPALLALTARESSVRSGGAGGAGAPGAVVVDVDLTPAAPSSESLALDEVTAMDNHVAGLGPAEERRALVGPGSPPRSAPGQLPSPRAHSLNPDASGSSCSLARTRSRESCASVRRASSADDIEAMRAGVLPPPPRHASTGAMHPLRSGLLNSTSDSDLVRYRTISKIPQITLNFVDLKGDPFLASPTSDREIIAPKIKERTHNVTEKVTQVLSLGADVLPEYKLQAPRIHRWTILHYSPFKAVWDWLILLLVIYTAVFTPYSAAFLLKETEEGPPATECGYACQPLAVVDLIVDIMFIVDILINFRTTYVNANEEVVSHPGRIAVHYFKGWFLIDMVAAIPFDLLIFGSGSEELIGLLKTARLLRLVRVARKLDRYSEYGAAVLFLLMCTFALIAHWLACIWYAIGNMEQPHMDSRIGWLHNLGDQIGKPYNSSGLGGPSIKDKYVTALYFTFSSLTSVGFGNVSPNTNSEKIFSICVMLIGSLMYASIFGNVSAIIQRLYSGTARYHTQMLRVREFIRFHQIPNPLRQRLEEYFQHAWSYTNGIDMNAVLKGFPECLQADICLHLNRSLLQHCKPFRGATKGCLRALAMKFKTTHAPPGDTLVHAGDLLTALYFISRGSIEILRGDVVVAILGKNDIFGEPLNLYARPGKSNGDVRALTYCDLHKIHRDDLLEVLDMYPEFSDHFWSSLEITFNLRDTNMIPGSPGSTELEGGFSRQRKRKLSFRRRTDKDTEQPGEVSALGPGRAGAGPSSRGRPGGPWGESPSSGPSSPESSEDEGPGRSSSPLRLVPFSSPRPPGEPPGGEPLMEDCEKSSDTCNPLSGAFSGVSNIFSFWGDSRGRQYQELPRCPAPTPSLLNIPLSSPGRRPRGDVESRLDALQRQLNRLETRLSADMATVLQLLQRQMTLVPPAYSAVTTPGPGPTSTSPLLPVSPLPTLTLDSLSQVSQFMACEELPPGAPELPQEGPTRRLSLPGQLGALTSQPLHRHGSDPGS

CC#C[C@@H](CC(=O)O)c1ccc(OC[C@H]2COc3ccc(Cl)cc3O2)cc1
EC50 [1]: 50 nM
Emax [2]: 86%
Activity (Rattus norvegicus): Active
AUC(0-t) [3]: 656 µg·h/mL
MRT [4]: 17.9 h
EC50 [5]: 46 nM
IC50 [6]: > 40000 nM
